The source made the active and inactive calls. The calls are words filed in the database; no cut-off is given here.
Legend:
Homo sapiens = species: Homo sapiens; assay: Inhibition of NF-kappaB in HUVECtert assessed as reduction in TNFalpha-induced VCAM-1 mRNA expression level at 0.5 uM pretreated for 30 mins followed by TNFalpha stimulation measured after 4 hrs by qRT-PCR analysis
[1] = target: Transcription factor p65 (Homo sapiens) (UniProt Q04206); assay: Inhibition of TNFalpha-stimulated NF-kappaB p65 nuclear translocation in HUVECtert nuclear extracts at 2 uM pretreated for 30 mins followed by TNFalpha stimulation measured after 1 hr by Western blot method
Summary of the method: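 Cells grown 48 h, pretreated 30 min with 2 μM or 0.1% DMSO, then TNFα 10 ng/mL for 1 h. Hypotonic NP40 lysis gave cytosol; nuclei extracted in 420 mM NaCl HEPES buffer pH 7.5. Nuclear p65 by Western blot, lamin loading control, tubulin/lamin verifying fractions; n = 3.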

Sequence of Transcription factor p65 (Homo sapiens) (Q04206 whole entry): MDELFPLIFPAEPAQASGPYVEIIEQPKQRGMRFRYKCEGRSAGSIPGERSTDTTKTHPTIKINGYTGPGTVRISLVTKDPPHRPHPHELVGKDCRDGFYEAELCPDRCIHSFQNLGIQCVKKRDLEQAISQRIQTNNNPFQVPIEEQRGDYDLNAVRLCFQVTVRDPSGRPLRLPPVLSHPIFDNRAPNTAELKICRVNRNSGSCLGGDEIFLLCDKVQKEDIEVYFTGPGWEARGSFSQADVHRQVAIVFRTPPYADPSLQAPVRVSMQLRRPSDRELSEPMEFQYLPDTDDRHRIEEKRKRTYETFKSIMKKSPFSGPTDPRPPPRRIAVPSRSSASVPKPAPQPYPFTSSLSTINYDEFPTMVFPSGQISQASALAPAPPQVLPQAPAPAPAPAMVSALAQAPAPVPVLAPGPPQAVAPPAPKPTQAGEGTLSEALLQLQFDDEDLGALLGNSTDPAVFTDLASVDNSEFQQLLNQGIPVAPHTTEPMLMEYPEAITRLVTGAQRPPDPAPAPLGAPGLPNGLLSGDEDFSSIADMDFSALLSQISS

Structure (SMILES): CC1=CC(=O)[C@@H](O)[C@@]2(C)[C@H]1CC(=O)[C@@]1(C)[C@H]3C(=O)O[C@H]([C@@H]3C)[C@H](O)[C@@H]12 [EURYCOMALACTONE]
- inhibition (Homo sapiens): inactive
- inhibition [1]: inactive

From ChEMBL document CHEMBL4138188, “Eurycomalactone Inhibits Expression of Endothelial Adhesion Molecules at a Post-Transcriptional Level” (J Nat Prod, 2017)
